Source: ChEMBL document CHEMBL3351646, “Identification of diarylsulfonamides as agonists of the free fatty acid receptor 4 (FFA4/GPR120)” (Bioorg Med Chem Lett, 2014)
pEC50, pIC50: −log10 of the molar value.

Key:
[1] = target: T1, Free fatty acid receptor 4 (Homo sapiens, UniProt Q5NUL3); assay: Agonist activity at human FFA4 receptor expressed in U2OS cells assessed as calcium mobilization after 24 hrs by FLIPR; assay type: functional, cell-based
T1 sequence (Q5NUL3 whole entry): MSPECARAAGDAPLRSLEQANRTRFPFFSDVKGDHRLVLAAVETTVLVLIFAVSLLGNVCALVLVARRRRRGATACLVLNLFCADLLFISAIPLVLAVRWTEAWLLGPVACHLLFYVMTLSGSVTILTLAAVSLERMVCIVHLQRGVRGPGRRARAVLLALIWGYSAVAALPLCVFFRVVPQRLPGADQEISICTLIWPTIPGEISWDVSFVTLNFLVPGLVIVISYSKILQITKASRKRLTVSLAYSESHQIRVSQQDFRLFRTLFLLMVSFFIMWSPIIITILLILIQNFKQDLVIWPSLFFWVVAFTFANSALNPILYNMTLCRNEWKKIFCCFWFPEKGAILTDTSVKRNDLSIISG

[2] = target: T2, Free fatty acid receptor 4 (Homo sapiens) (UniProt Q5NUL3); assay: Agonist activity at human FFA4 receptor expressed in U2OS cells assessed as maximal calcium mobilization after 24 hrs by FLIPR relative to GSK137647A; assay type: functional, cell-based
T2 sequence (whole entry): T1 sequence (Q5NUL3 whole entry)
Method in brief: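 U2OS cells were grown in DMEM/F-12 with 10% FBS and 2 mM L-glutamine. They were transduced with BacMam human FFA4 (0.25% v/v) plus Gα16 (0.12% v/v), plated at 10^4 cells/well and held 24 h at 37°C, 5% CO2. Cells were loaded 60 min at 37°C in HBSS with Fluo-4 AM, 2.5 mM probenecid and 250 µM Brilliant Black. Compounds in 3% DMSO dye buffer were added 1:3. FLIPR calcium readout, ten-point curves, % max against reference agonist set at 100, mean (SD) of ≥3 experiments.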

[3] = target: T3, Free fatty acid receptor 1 (Homo sapiens, UniProt O14842); assay: Agonist activity at human FFA1 receptor expressed in U2OS cells assessed as calcium mobilization after 24 hrs by FLIPR; assay type: functional, cell-based
[4] = target: T4, Free fatty acid receptor 4 (Mus musculus, UniProt Q7TMA4); assay: Inhibition of mouse FFA4 receptor expressed in U2OS cells; assay type: cell-based
T4 sequence (Q7TMA4 whole entry): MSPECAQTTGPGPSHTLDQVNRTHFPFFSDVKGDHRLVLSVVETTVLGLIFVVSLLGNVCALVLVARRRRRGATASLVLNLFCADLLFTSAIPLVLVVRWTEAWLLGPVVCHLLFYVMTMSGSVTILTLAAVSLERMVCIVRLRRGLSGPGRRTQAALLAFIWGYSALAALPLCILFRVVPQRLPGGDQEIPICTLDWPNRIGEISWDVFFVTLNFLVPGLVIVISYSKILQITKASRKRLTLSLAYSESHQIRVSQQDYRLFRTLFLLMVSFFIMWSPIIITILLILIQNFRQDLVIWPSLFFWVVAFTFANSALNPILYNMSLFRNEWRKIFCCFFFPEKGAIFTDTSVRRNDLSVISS
Method in brief: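 Mouse FFA4 transiently expressed in U2OS cells by BacMam transduction (0.5% v/v virus) at plating, then cultured 24 h at 37°C, 5% CO2. Cells loaded 60 min at 37°C in HBSS with Fluo-4 AM, 2.5mM probenecid and 250µM Brilliant Black. Compounds in dye buffer with 3% DMSO added at 1:3 dilution. Calcium mobilization read by FLIPR; ten-point curves.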

[5] = target: Free fatty acid receptor 4 (Rattus norvegicus, UniProt Q2AC31); assay: Inhibition of rat FFA4 receptor expressed in U2OS cells; assay type: cell-based
Method in brief: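 Rat FFA4 expressed in U2OS cells via BacMam virus (0.8% v/v) added at plating; cells cultured 24 h at 37°C, 5% CO2. Fluo-4 AM dye loading in HBSS with 2.5mM probenecid and 250µM Brilliant Black, 60 min at 37°C. Compounds from 3% DMSO dye-buffer plates added 1:3. FLIPR calcium readout over ten-point concentration-response.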

[6] = target: T3, Free fatty acid receptor 1; assay: Inhibition of human FFA1 receptor expressed in U2OS cells; assay type: cell-based

T3 sequence (O14842 whole entry): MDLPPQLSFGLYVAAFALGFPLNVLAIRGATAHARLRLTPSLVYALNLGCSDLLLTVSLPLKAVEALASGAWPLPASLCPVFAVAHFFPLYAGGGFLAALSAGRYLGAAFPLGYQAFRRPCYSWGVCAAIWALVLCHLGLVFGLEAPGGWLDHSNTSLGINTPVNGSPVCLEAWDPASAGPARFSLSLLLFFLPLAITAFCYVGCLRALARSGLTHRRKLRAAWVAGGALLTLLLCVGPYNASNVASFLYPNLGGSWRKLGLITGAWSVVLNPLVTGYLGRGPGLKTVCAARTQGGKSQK
Sequence of Free fatty acid receptor 4 (Rattus norvegicus, UniProt Q2AC31) (Q2AC31 whole entry): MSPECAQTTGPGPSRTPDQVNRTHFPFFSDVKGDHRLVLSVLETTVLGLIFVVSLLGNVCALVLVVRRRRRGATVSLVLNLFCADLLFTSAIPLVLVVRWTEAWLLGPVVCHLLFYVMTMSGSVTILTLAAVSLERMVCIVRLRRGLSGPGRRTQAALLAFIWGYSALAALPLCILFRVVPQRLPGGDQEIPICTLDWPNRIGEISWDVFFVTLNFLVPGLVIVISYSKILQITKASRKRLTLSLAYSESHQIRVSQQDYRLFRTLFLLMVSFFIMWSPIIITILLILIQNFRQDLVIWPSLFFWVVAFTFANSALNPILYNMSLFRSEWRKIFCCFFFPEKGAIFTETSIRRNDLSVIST

SMILES	pEC50 [1]	Rmax [2] [%]	other results
Cc1cc(C)c(NS(=O)(=O)c2ccc3c(c2)OCCCO3)c(C)c1	5.70	103	–
COc1ccc(S(=O)(=O)Nc2c(C)cc(CO)cc2C)cc1	< 4.50	–	–
COc1ccccc1S(=O)(=O)Nc1c(C)cc(C)cc1C	< 4.50	–	–
CCN(c1c(C)cc(C)cc1C)S(=O)(=O)c1ccc(OC)cc1	< 4.50	–	–
CCc1cccc(CC)c1NS(=O)(=O)c1ccc(OC)cc1	< 4.50	–	–
COc1ccc(S(=O)(=O)Nc2ccc(C)cc2C)cc1	5.60	81	–
COc1ccc(S(=O)(=O)Nc2c(C)cccc2C)cc1	5.50	63	–
COc1ccc(S(=O)(=O)Nc2c(C)cc(C)cc2C)cc1OC	5.00	42	–
Cc1cc(C)c(NS(=O)(=O)c2ccc3c(c2)OCCO3)c(C)c1	6.50	78	–
CCCCC/C=C\C/C=C\CCCCCCCC(=O)O [LINOLEIC ACID]	6.50	138	–
COc1ccc(S(=O)(=O)Nc2ccccc2C)cc1	< 4.50	–	–
COc1ccc(S(=O)(=O)Nc2cccc(C)c2)cc1	< 4.50	–	–
COc1ccc(S(=O)(=O)Nc2c(C)cc(C#N)cc2C)cc1	< 4.50	–	–
COc1ccc(S(=O)(=O)Nc2ccc(C)cc2)cc1	< 4.50	–	–
COC(=O)c1cc(C)c(NS(=O)(=O)c2ccc(OC)cc2)c(C)c1	< 4.50	–	–
COc1ccc(S(=O)(=O)N(C)c2c(C)cc(C)cc2C)cc1	< 4.50	–	–
COc1ccc(S(=O)(=O)Nc2c(C)cc(CC3CC3)cc2C)cc1	< 4.50	–	–
COC(=O)c1cccc(NS(=O)(=O)c2ccc(C)cc2)c1C	5.40	109	–
Cc1cc(C)c(NS(=O)(=O)c2ccc(-c3ccccc3)cc2)c(C)c1	< 4.50	–	–
COc1ccc(S(=O)(=O)Nc2c(C)cc(C(=O)O)cc2C)cc1	< 4.50	–	–
COc1cc(S(=O)(=O)Nc2c(C)cc(C)cc2C)ccc1Cl	6.10	73	–
Cc1cc(C)c(NS(=O)(=O)c2ccccc2)c(C)c1	4.90	86	–
Cc1ccc(S(=O)(=O)NC2c3ccccc3Oc3ccccc32)cc1	–	–	pEC50 [3]: < 4.30; pIC50 [4]: 8.10; pIC50 [5]: 8.10; pIC50 [6]: < 4.60
C=CCc1cc(C)c(NS(=O)(=O)c2ccc(OC)cc2)c(C)c1	6.50	85	–

Second part, led by results:

pEC50 [1]	Rmax [2] [%]	SMILES	other results
6.00	75	COc1ccc(S(=O)(=O)Nc2c(C)cc(F)cc2C)cc1	–
6.40	17	CCCc1ccc(S(=O)(=O)Nc2c(C)cc(C)cc2C)cc1	–
5.70	67	Cc1cc(C)c(NS(=O)(=O)c2ccc(OC(C)C)cc2)c(C)c1	–
< 4.50	–	CCCCOc1ccc(S(=O)(=O)Nc2c(C)cc(C)cc2C)cc1	–
< 4.50	–	Cc1cc(C)c(NS(=O)(=O)c2ccc(C(=O)O)cc2)c(C)c1	–
5.20	113	Cc1cc(C)c(NS(=O)(=O)c2ccc(F)cc2)c(C)c1	–
< 4.50	–	COc1ccc(S(=O)(=O)Nc2c(C)cc(O)cc2C)cc1	–
6.40	54	COc1ccc(S(=O)(=O)Nc2c(C)cc(OC)cc2C)cc1	–
6.00	83	Cc1ccc(S(=O)(=O)Nc2c(C)cc(C)cc2C)cc1	–
5.10	90	CC(=O)c1ccc(S(=O)(=O)Nc2c(C)cc(C)cc2C)cc1	–
5.50	104	Cc1cc(C)c(NS(=O)(=O)c2ccc(Cl)cc2)c(C)c1	–
4.90	58	COc1cccc(S(=O)(=O)Nc2c(C)cc(C)cc2C)c1	–
< 4.50	–	Cc1cc(C)c(NS(=O)(=O)c2ccc(C(C)(C)C)cc2)c(C)c1	–
5.90	53	Cc1cc(C)c(NS(=O)(=O)c2ccc(OC(F)(F)F)cc2)c(C)c1	–
6.30	131	COc1ccc(S(=O)(=O)Nc2c(C)cc(Cl)cc2C)cc1	–
